# Assay results from the M2OR odorant receptor database.
# Numbering of substitutions follows the chain as printed.
# How the values were obtained:
# Conditions in all cases: stereoisomer not certain
# O1440 = tested on: T1, O1440
# T1 sequence (whole entry): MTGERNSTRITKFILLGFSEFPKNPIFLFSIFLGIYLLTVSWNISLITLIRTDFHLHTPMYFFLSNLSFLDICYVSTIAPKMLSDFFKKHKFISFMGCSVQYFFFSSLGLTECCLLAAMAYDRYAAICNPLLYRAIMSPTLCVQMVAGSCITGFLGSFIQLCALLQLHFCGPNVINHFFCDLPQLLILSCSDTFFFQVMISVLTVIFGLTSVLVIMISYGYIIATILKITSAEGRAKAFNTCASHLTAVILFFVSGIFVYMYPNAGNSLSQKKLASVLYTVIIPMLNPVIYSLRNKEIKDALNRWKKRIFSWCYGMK
# In short: (§1)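 Each receptor–molecule pair is labelled responsive or non-responsive (inactive) according to whether the original authors judged the measured signal statistically different from baseline. The data were taken from the main text and supplementary material of published papers and checked for typos and inconsistencies. Assay methods differed by source, with transient luciferase assays in mammalian cell lines being common.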
# O14A2 I133V = tested on: T2, O14A2 I133V
# T2 sequence (whole entry): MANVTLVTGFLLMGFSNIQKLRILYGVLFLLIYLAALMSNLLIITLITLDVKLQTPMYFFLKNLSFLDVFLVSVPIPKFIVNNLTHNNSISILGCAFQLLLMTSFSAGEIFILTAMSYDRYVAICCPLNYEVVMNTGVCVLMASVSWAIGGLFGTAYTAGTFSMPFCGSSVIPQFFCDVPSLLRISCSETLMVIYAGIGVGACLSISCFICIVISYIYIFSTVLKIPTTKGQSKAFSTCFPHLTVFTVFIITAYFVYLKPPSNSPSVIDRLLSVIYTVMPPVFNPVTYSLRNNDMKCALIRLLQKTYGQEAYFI
# In short: as §1
# O14CZ = tested on: T3, O14CZ
# T3 sequence (whole entry): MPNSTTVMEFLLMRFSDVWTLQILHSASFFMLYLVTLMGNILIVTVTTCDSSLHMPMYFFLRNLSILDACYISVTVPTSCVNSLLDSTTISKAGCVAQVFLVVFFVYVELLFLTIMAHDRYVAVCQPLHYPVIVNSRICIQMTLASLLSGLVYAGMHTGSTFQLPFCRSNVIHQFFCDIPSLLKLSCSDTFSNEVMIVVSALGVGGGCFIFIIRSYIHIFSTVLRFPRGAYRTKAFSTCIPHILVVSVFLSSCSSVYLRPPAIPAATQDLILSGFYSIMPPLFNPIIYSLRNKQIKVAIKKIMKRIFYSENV
# In short: as §1
# O14I1 V36A D50N Y216C = tested on: T4, O14I1 V36A D50N Y216C
# T4 sequence (whole entry): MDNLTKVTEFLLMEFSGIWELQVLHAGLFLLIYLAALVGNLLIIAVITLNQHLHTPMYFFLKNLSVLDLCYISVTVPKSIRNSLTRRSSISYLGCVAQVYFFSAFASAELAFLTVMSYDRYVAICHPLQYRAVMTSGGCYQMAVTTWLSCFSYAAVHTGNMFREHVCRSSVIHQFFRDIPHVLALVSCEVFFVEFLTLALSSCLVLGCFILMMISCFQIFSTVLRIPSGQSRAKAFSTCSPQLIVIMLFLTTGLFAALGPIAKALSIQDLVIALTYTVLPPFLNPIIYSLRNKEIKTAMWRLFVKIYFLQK
# In short: as §1
# O14J1 N3Y = tested on: T5, O14J1 N3Y
# T5 sequence (whole entry): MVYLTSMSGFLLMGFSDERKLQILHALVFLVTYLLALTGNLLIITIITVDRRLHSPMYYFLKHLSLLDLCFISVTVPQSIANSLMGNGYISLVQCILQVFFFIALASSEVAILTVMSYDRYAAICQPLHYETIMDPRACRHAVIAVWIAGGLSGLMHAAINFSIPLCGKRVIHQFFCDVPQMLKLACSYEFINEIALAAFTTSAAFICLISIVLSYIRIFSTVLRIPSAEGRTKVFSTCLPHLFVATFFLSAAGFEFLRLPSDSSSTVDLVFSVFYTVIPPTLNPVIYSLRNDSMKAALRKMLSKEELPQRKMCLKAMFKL
# In short: as §1
# O14K1 D119Y = tested on: T6, O14K1 D119Y
# T6 sequence (whole entry): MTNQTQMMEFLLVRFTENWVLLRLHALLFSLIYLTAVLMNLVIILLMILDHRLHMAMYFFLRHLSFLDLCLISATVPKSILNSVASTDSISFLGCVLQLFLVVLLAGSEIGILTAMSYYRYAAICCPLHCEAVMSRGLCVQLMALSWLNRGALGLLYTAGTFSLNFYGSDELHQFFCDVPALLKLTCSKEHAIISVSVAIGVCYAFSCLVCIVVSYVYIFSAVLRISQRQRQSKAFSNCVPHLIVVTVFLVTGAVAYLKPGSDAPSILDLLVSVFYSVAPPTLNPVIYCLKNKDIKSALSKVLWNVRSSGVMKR
# In short: as §1
# O2A25 = tested on: T7, O2A25
# T7 sequence (whole entry): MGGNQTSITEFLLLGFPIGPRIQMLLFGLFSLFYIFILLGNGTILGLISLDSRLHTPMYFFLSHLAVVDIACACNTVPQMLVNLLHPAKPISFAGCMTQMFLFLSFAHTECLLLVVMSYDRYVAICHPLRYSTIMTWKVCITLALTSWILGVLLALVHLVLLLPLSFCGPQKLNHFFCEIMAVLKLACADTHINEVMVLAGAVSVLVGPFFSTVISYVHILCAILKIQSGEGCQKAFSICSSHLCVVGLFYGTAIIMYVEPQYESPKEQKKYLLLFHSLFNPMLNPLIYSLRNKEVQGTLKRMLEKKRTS
# In short: as §1
# O2AE1 = tested on: T8, O2AE1
# T8 sequence (whole entry): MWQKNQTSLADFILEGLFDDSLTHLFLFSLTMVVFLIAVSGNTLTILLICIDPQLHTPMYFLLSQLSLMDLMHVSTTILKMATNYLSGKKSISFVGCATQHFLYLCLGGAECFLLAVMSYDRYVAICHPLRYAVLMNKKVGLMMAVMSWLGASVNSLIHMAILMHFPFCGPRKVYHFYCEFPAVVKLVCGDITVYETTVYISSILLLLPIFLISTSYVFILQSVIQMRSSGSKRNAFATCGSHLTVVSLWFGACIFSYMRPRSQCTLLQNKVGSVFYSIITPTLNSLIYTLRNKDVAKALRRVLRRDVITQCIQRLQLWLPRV
# In short: as §1
# O2AJ1 = tested on: T9, O2AJ1
# T9 sequence (whole entry): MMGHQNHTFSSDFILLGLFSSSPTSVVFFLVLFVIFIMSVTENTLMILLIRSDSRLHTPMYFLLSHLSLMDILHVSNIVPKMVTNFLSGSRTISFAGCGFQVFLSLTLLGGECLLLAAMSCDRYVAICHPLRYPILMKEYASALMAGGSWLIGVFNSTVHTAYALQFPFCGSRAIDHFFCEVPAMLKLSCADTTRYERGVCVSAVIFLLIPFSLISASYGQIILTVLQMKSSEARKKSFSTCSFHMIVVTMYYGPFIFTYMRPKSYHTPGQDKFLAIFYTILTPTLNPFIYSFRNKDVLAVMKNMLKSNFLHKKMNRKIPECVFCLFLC
# In short: as §1
# O2AK2 S99N = tested on: T10, O2AK2 S99N
# T10 sequence (whole entry): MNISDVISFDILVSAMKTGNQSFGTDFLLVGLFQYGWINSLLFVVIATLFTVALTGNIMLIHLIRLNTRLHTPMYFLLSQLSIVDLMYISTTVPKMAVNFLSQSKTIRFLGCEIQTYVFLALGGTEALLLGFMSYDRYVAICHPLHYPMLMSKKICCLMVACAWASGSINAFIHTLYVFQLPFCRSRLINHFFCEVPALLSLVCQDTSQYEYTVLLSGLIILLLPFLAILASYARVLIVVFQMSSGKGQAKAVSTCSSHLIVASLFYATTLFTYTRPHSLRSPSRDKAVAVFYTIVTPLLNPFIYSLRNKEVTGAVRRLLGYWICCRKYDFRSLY
# In short: as §1
# O2T11 = tested on: T11, O2T11
# T11 sequence (whole entry): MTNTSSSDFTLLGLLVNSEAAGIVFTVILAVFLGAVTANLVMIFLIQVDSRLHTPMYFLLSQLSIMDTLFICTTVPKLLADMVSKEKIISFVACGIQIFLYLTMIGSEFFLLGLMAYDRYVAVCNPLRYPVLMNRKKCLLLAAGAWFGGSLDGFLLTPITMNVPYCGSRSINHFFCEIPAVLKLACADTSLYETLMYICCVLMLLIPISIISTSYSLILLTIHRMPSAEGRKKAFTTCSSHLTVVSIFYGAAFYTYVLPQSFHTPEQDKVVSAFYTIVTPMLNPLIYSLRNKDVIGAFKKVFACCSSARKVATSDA
# In short: as §1
# O2T27 L36V V134D = tested on: T12, O2T27 L36V V134D
# T12 sequence (whole entry): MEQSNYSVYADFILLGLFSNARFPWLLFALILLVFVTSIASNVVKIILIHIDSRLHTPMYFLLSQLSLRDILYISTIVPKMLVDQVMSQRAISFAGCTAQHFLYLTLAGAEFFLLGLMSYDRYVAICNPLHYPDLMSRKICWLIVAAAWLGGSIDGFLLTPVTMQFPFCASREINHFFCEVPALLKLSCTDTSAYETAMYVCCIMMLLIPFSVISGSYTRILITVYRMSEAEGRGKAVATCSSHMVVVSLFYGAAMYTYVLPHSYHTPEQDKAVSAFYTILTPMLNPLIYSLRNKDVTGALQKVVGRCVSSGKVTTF
# In short: as §1
# O2T29 Q24R = tested on: T13, O2T29 Q24R
# T13 sequence (whole entry): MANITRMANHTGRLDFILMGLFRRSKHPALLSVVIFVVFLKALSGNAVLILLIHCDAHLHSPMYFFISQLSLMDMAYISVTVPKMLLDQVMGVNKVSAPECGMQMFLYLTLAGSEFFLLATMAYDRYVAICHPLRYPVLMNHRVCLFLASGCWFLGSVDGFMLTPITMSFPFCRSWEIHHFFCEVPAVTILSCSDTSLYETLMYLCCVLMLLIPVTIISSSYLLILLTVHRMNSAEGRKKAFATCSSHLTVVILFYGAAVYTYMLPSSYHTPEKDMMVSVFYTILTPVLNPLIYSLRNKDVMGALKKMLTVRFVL
# In short: as §1
# O2T33 A169V = tested on: T14, O2T33 A169V
# T14 sequence (whole entry): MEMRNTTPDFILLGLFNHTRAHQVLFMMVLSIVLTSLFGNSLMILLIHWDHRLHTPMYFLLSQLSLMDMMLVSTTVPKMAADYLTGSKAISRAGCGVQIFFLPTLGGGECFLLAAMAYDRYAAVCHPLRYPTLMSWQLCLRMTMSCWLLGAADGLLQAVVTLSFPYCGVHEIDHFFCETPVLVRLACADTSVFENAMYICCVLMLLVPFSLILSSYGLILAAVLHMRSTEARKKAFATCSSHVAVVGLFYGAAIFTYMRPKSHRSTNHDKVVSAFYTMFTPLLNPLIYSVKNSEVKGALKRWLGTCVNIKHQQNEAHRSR
# In short: as §1
# O2T33 G297E I309L = tested on: T15, O2T33 G297E I309L
# T15 sequence (whole entry): T14 sequence (whole entry) with V169A, G297E, I309L
# In short: as §1
# O2T34 Q6P R267P = tested on: T16, O2T34 Q6P R267P
# T16 sequence (whole entry): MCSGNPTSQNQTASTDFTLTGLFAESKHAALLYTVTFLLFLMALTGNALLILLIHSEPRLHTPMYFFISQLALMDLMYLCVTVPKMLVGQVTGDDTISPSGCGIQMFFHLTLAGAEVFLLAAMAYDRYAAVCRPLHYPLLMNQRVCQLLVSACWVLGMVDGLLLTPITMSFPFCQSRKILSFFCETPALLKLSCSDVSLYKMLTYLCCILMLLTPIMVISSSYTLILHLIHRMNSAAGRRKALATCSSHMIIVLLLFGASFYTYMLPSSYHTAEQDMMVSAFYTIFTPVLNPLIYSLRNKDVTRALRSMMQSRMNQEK
# In short: as §1
# O2T34 R267P = tested on: T17, O2T34 R267P
# T17 sequence (whole entry): T16 sequence (whole entry) with P6Q
# In short: as §1
# O4A47 = tested on: T18, O4A47
# T18 sequence (whole entry): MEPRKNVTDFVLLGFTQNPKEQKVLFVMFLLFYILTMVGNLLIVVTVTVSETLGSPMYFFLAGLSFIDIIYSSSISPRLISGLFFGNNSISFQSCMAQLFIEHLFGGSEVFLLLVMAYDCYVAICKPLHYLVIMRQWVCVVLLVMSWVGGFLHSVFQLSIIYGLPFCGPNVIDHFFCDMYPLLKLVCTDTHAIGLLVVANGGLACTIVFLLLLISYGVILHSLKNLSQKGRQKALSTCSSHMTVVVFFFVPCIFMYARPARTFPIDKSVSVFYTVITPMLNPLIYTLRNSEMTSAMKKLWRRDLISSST
# In short: as §1
# O4C46 S240F C252Y K288R = tested on: O4C46 S240F C252Y K288R
# In short: as §1
# O4F15 A272T = tested on: T19, O4F15 A272T
# T19 sequence (whole entry): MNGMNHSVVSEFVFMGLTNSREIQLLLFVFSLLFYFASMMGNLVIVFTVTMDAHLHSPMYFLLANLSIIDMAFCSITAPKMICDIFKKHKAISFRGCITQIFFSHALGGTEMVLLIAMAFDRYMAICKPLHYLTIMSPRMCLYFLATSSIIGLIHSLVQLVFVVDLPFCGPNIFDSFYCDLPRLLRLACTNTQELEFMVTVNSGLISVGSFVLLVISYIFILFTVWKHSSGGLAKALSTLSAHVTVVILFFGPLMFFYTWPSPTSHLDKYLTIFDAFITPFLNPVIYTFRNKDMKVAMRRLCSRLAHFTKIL
# In short: as §1
# 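Note: active if original authors judged signal statistically different from baseline.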
smiles,measurement,setting,value
OC1CCCCCCCCCCCCCC1,odorant receptor agonist call,O1440,active
CC1=C(O)C(=O)OC1C (stereo unspecified),odorant receptor agonist call,O14A2 I133V,inactive
same,odorant receptor agonist call,O14CZ,inactive
same,odorant receptor agonist call,O14I1 V36A D50N Y216C,inactive
same,odorant receptor agonist call,O14J1 N3Y,inactive
same,odorant receptor agonist call,O14K1 D119Y,inactive
same,odorant receptor agonist call,O2A25,inactive
same,odorant receptor agonist call,O2AE1,inactive
same,odorant receptor agonist call,O2AJ1,inactive
same,odorant receptor agonist call,O2AK2 S99N,inactive
same,odorant receptor agonist call,O2T11,inactive
same,odorant receptor agonist call,O2T27 L36V V134D,inactive
same,odorant receptor agonist call,O2T29 Q24R,inactive
same,odorant receptor agonist call,O2T33 A169V,inactive
same,odorant receptor agonist call,O2T33 G297E I309L,inactive
same,odorant receptor agonist call,O2T34 Q6P R267P,inactive
same,odorant receptor agonist call,O2T34 R267P,inactive
same,odorant receptor agonist call,O4A47,inactive
same,odorant receptor agonist call,O4C46 S240F C252Y K288R,inactive
same,odorant receptor agonist call,O4F15 A272T,inactive
CC(=O)c1c(C)c([N+](=O)[O-])c(C(C)(C)C)c([N+](=O)[O-])c1C,odorant receptor agonist call,O1440,active
